A short description of series [1]: time-resolved fluorescence. Format: physicochemical. The method, boiled down:
(§1)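 Lifetimes measured by time-correlated single-photon counting, with two sources. One used hydrogen-lamp excitation (about 300 ps resolution). The other used 310 nm third-harmonic excitation from 930 nm femtosecond pulses (82 MHz) with a microchannel-plate detector (about 15 ps resolution). Emission was collected at right angles through a 54.7° polarizer. Decays were fitted to sums of exponentials with the instrument response deconvolved.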

Series [2] can be described thus: steady-state absorption and emission spectroscopy, free in solution. Format: physicochemical. The note with it: for λabs: neutral water; for λem, normal / N(1)-H emission: neutral water (peptides: neutral Tris buffer); for λem, second band (N(2)-H emission) / λem, third band (N(7)-H tautomer emission): neutral water / neutral Tris buffer. The method, boiled down:
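Absorption recorded on a UV-vis spectrophotometer. Emission recorded on a fluorimeter with wavelength-calibrated excitation and emission response. Peptide concentration was set spectrophotometrically from the extinction coefficient of its single Trp or Trp-analogue residue.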

The target in series [3] is T1, bovine brain calmodulin (CaM) (Bos taurus, UniProt P62157). As to the kind of experiment: time-resolved fluorescence. Format: binding. The note with it: peptide-CaM complex, ±0.03 ns uncertainty. The method, boiled down:
as §1

Series [4] has as its target T1, bovine brain calmodulin (CaM). As to the kind of experiment: CaM binding by fluorescence titration. The note with it: for increase in CaM binding affinity on replacing Trp: relative to Baa (210±10 pM).
Series [5] shares this target. The experiment in a line: steady-state emission spectra upon titration with CaM. Format: binding. The note with it: for λem, N(1)-H emission: bound to CaM, pH 7.5 Tris buffer; for environment around Trp analogue upon binding CaM: deduced from steady-state emission; for λabs: in presence of CaM. The gist of the method:
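Peptide at 1 µM in 5 mM Tris-HCl, pH 7.5, 1.0 mM CaCl₂, 25 °C. CaM added stepwise to 6 µM final, with 1 min stirring and 10 min equilibration per step. Full emission spectra recorded on a calibrated fluorimeter, corrected for dilution, each an average of three replicates. Peptide and CaM concentrations were set from Trp and Tyr absorption extinction coefficients.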

A short description of the next series: CD spectrum. In kind it is physicochemical. The note with it: Fig. S2.
The conditions of series [6]: cited from earlier work.
For series [7] the following is noted: cited from earlier work. The source holds these as a separate data set.
The mark [8] stands for this setting: free, neutral water, λmon 320 nm, ±0.03 ns uncertainty.
[9] abbreviates: free, neutral water, λmon 550 nm, ±0.03 ns uncertainty.
Where [10] appears, read: free, neutral water, λmon not given, ±0.03 ns uncertainty.
[11] abbreviates: free, neutral water, λmon 380 nm.
Where [12] appears, read: free, neutral water, λmon 380 nm, ±0.03 ns uncertainty.
Setting [13] is: free, neutral water, λmon 540 nm, ±0.03 ns uncertainty.

Where two headings read alike, the source gives them in different places. Starred links: 1 amine or outer side, 2 acyl side, 3 side chain; linkers in the order of their positions; H or OH if unused. Non-standard residues stand in square brackets, D forms with d. Residues, ends and D or L forms follow the SMILES beside them. Trp(7-aza) = N[C@@H](Cc1c[nH]c2ncccc12)C(=O)O; X1 = O=C([C@H](Cc1n[nH]c2ncccc12)N[*:1])[*:2]

In series [1] (setting [8]), `c1cnc2[nH]ncc2c1` [2,7-diazaindole] gave a τ of 0.22 ns. In addition, the τ in series [1] (free, neutral water, λmon 400 nm, ±0.03 ns uncertainty) was determined as 10.10 ns. Further, in series [1] (setting [9]), the “τ, decay component” value is 1.30 ns and the “τ, rise component” value is given as 0.21 ns. In series [2], the λabs is 295 nm; the “λem, normal / N(1)-H emission” value is given as 335 nm; the “λem, second band (N(2)-H emission)” value is listed as 370 nm; the “λem, third band (N(7)-H tautomer emission)” value (“λem, third band” below) was determined as 495 nm.

With `CC(=O)N[C@@H](CC(C)C)C(=O)N[C@@H](CCCCN)C(=O)N[C@@H](Cc1c[nH]c2ncccc12)C(=O)N[C@@H](CCCCN)C(=O)N[C@@H](CCCCN)C(=O)N[C@@H](CC(C)C)C(=O)N[C@@H](CC(C)C)C(=O)N[C@@H](CCCCN)C(=O)N[C@@H](CC(C)C)C(=O)N[C@@H](CC(C)C)C(=O)N[C@@H](CCCCN)C(=O)N[C@@H](CCCCN)C(=O)N[C@@H](CC(C)C)C(=O)N[C@@H](CC(C)C)C(=O)N[C@@H](CCCCN)C(=O)N[C@@H](CC(C)C)C(=O)NCC(N)=O` [(7-aza)Trp-Baa] (Ac-LK[Trp(7-aza)]KKLLKLLKKLLKLG-NH2), in series [1] (free peptide, neutral Tris buffer, λmon 400 nm, ±0.03 ns uncertainty), the “τ, normal (N(1)-H) emission lifetime” value amounted to 0.65 ns. Moreover, the “τ, normal (N(1)-H) emission lifetime” value in series [3] (λmon 360 nm (text: 358 nm emission)) is 7.35 ns. Further, the affinity in series [4], expressed as Kd, was 0.109 ± 0.005 nM. Moreover, the “λem, N(1)-H emission” value in series [5] (1.0 mM CaCl2) came to 358 nm. Further, in series [5], the “environment around Trp analogue upon binding CaM” value is “less polar environment” and the λabs worked out at 300 nm. For the same compound, in series [2], the λabs is 300 nm and the “λem, normal / N(1)-H emission” value was found to be 400 nm. Also, in “CD spectrum”, the “secondary structure by CD” value is “α-helix structure”.

As for Ac-LKWKKLLKLLKKLLKLG-NH2 [Baa], the “secondary structure by CD” value in the series “CD spectrum” was “α-helix structure”.

`c1cnc2[nH]ccc2c1` [7-azaindole]: the τ in series [1] (setting [10]) turned out to be 0.91 ns. For the same compound, in series [6] (in DMSO), the lifetime is reported as 9.3 ns. Besides, the lifetime in series [6] (in acetonitrile) is recorded as 5.7 ns. Besides, in series [2], the λabs stood at 288 nm and the “λem, normal / N(1)-H emission” value was determined as 386 nm.

Turning to `N[C@@H](Cc1c[nH]c2ncccc12)C(=O)O` [(7-aza)Trp, 7-azatryptophan], the τ in series [1] (setting [10]) is reported as 0.65 ns. For the same compound, in series [4], the “increase in CaM binding affinity on replacing Trp” value came to 1.9 times. The emission maximum in series [7] (in tetrahydrofuran) is given as 350 nm. In series [2], the λabs amounted to 289 nm and the “λem, normal / N(1)-H emission” value came to 400 nm.

`CC(=O)N[C@@H](CC(C)C)C(=O)N[C@@H](CCCCN)C(=O)N[C@@H](Cc1n[nH]c2ncccc12)C(=O)N[C@@H](CCCCN)C(=O)N[C@@H](CCCCN)C(=O)N[C@@H](CC(C)C)C(=O)N[C@@H](CC(C)C)C(=O)N[C@@H](CCCCN)C(=O)N[C@@H](CC(C)C)C(=O)N[C@@H](CC(C)C)C(=O)N[C@@H](CCCCN)C(=O)N[C@@H](CCCCN)C(=O)N[C@@H](CC(C)C)C(=O)N[C@@H](CC(C)C)C(=O)N[C@@H](CCCCN)C(=O)N[C@@H](CC(C)C)C(=O)NCC(N)=O` [(2,7-aza)Trp-Baa] (Ac-LK[X1]KKLLKLLKKLLKLG-NH2): the “τ, N(1)-H emission lifetime” value in series [1] (free peptide in water, λmon 330 nm, ±0.03 ns uncertainty) is given as 0.21 ns. For the same compound, in series [3] (λmon 330 nm), the “τ, N(1)-H emission lifetime” value amounted to 1.10 ns. In series [4], the Kd is 0.045 ± 0.002 nM. For the same compound, in series [5] (1.0 mM CaCl2), the “λem, N(1)-H emission” value is 340 nm. Further, in series [5], the “environment around Trp analogue upon binding CaM” value is recorded as “water scant environment” and the λabs is on record as 300 nm. In series [5] (pH 7.5 Tris, 1.0 mM CaCl2), the “change of N(1)-H emission at 340 nm upon titration with CaM” value is recorded as “increase of the N(1)-H emission”. Moreover, in series [2], the λabs was 300 nm; the “λem, normal / N(1)-H emission” value is 340 nm; the “λem, second band (N(2)-H emission)” value turned out to be 380 nm; the “λem, third band” value amounted to 500 nm. In addition, the “secondary structure by CD” value in “CD spectrum” is reported as “α-helix structure”.

On to `N[C@@H](Cc1n[nH]c2ncccc12)C(=O)O` [(2,7-aza)Trp, 2,7-diazatryptophan], for which the τ in series [1] (setting [8]) is given as 0.26 ns. For the same compound, in series [1] (setting [11]), the “percentage of τ component 1” value came to 12% and the “percentage of τ component 2” value was 88%. In addition, in series [1] (setting [12]), the “τ, component 1” value is recorded as 0.27 ns and the “τ, component 2” value was determined as 10.07 ns. In series [1] (setting [13]), the “τ, decay component” value is 0.58 ns and the “τ, rise component” value is given as 0.26 ns. The “increase in CaM binding affinity on replacing Trp” value in series [4] was 4.7 times. In addition, the “N(7)-H tautomer emission” value in series [7] (water rich environments) was 500 nm. Also, in series [2], the λabs turned out to be 300 nm; the “λem, normal / N(1)-H emission” value is 340 nm; the “λem, second band (N(2)-H emission)” value is recorded as 380 nm; the “λem, third band” value was found to be 500 nm.

Broadly, the Kd is the constant that tells how readily two partners part at equilibrium. A higher Kd goes with lower affinity.
